# Test results: ChEMBL document CHEMBL1629663, “Postantibiotic effects of telavancin against 16 gram-positive organisms” (Antimicrob Agents Chemother, 2009)
# Tests used:
# Staphylococcus aureus [1] = experiment: Antimicrobial activity against heterogenous vancomycin-intermediate-, methicillin-resistant Staphylococcus aureus 873 assessed as time required to induce post antibiotic sub-MIC effect at 0.3 times MIC […] by plate counting method; assay type: functional
# Summary of the method: (§1)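 PAE was first induced with 10× MIC for 1 h at 35°C (inoculum about 5 × 10^6 CFU/ml, Mueller-Hinton broth) and ended by 1:1,000 dilution. Cultures were then split and given 0.2, 0.3 or 0.4× MIC, with one tube left without drug. Viable counts were taken before exposure, after dilution, then every 2 h until McFarland no. 1 turbidity. Two separate experiments, each with a new inoculum.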
# Staphylococcus aureus [2] = experiment: Antimicrobial activity against vancomycin-intermediate-, methicillin-resistant Staphylococcus aureus 770 assessed as time required to induce post antibiotic sub-MIC effect at 0.2 times MIC pre-exposed to Telavancin […] by plate counting method; assay type: functional; summary of the method: as §1
# Enterococcus faecalis [3] = experiment: Antimicrobial activity against Enterococcus faecalis ATCC 29212 assessed as time required to induce sub-MIC effect at 0.3 times MIC exposed for 2 hrs by plate counting method; assay type: functional
# Summary of the method: (§2)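 Unexposed Mueller-Hinton broth cultures (about 5 × 10^6 CFU/ml, 35°C) were handled as in the PA-SME set but without the 10× MIC pre-exposure. They were diluted 1:1,000, then given telavancin at final 0.2, 0.3 or 0.4× MIC, with a drug-free control. Viable counts were taken every 2 h until McFarland no. 1 turbidity. Effect duration comes from log10 CFU/ml-time plots; two separate experiments with new inocula.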
# Enterococcus faecalis [4] = experiment: Antimicrobial activity against Enterococcus faecalis ATCC 29212 assessed as time required to induce post antibiotic sub-MIC effect at 0.2 times MIC […] by plate counting method; assay type: functional
# Summary of the method: (§3)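 Mueller-Hinton broth cultures of about 5 × 10^6 CFU/ml were pre-exposed to telavancin at 10× MIC for 1 h at 35°C, then diluted 1:1,000. Telavancin was re-added to final 0.2, 0.3 or 0.4× MIC, alongside a drug-free tube. Viable counts were taken before exposure, after dilution, then every 2 h until McFarland no. 1 turbidity. Duration comes from log10 CFU/ml-versus-time plots; two separate experiments with fresh inocula.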
# Staphylococcus aureus [5] = experiment: Antimicrobial activity against vancomycin-susceptible-, methicillin-resistant Staphylococcus aureus 1130 assessed as time required to induce sub-MIC effect at 0.4 times MIC exposed for 2 hrs by plate counting method; assay type: functional
# Summary of the method: (§4)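 Sub-MIC effect: cultures not preexposed to drug were diluted and handled as in the PA-SME procedure in Mueller-Hinton broth with final 0.2, 0.3 or 0.4× MIC, plus a drug-free control. Viable plate counts were taken every 2 h until McFarland 1 turbidity. Duration was derived from growth curves. Two experiments were run, each with a new inoculum.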
# Streptococcus pyogenes = experiment: Antimicrobial activity against Streptococcus pyogenes HMC 414 assessed as time required to induce post antibiotic sub-MIC effect at 0.3 times MIC exposed for […] by plate counting method; assay type: functional; summary of the method: as §3
# Enterococcus faecium [6] = experiment: Antimicrobial activity against Enterococcus faecium HMC 588 assessed as post-antibiotic effect at 10 times MIC pre-exposed to Telavancin for 1 hr by plate counting method; assay type: functional
# Summary of the method: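 Organisms were suspended in Mueller-Hinton broth from overnight blood agar colonies at about 5 × 10^6 CFU/ml. Cultures were exposed to telavancin at 10× MIC for 1 h at 35°C in a shaking water bath, then diluted 1:1,000 to remove the drug, with an untreated growth control. Viable counts were taken before exposure, at 0 h, then every 2 h until McFarland no. 1 turbidity. PAE = T − C, the time to a 1 log10 rise. Two experiments.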
# Enterococcus faecium [7] = experiment: Antimicrobial activity against Enterococcus faecium HMC 588 assessed as time required to induce sub-MIC effect at 0.4 times MIC exposed for 2 hrs by plate counting method; assay type: functional; summary of the method: as §2
# Staphylococcus aureus [8] = experiment: Antimicrobial activity against heterogenous vancomycin-intermediate-, methicillin-resistant Staphylococcus aureus 618 assessed as time required to induce post antibiotic sub-MIC effect at 0.3 times MIC […] by plate counting method; assay type: functional; summary of the method: as §1
# Staphylococcus aureus [9] = experiment: Antimicrobial activity against heterogenous vancomycin-intermediate-, methicillin-resistant Staphylococcus aureus 618 assessed as time required to induce sub-MIC effect at 0.4 times MIC […] by plate counting method; assay type: functional
# Summary of the method: (§5)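 SME, viable plate count method: no prior drug exposure. About 5 × 10^6 CFU/ml in Mueller-Hinton broth at 35°C received 0.2, 0.3 or 0.4× MIC, alongside a drug-free tube. Counts were taken at the start, then every 2 h until McFarland no. 1 turbidity, as log10 CFU/ml against time. Two separate experiments, each with a new inoculum.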
# Staphylococcus aureus [10] = experiment: Antimicrobial activity against vancomycin-resistant-, methicillin-resistant Staphylococcus aureus 510 by microdilution method; assay type: functional
# Staphylococcus aureus [11] = experiment: Antimicrobial activity against vancomycin-susceptible-, methicillin-resistant Staphylococcus aureus 1130 assessed as time required to induce sub-MIC effect at 0.3 times MIC exposed for 2 hrs by plate counting method; assay type: functional; summary of the method: as §4
# [12] = Protein binding healthy human serum; assay type: ADME, cell-free; details: read-out: PB
# Enterococcus faecalis [13] = experiment: Antimicrobial activity against Enterococcus faecalis HMC 571 by microdilution method; assay type: functional
# Streptococcus agalactiae = experiment: Antimicrobial activity against Streptococcus agalactiae HMC 5 assessed as time required to induce post antibiotic sub-MIC effect at 0.3 times MIC […] by plate counting method; assay type: functional; summary of the method: as §3
# Staphylococcus aureus [14] = experiment: Antimicrobial activity against vancomycin-intermediate-, methicillin-resistant Staphylococcus aureus 770 by microdilution method; assay type: functional
# Staphylococcus aureus [15] = experiment: Antimicrobial activity against vancomycin-intermediate-, methicillin-resistant Staphylococcus aureus 1984 assessed as post-antibiotic effect at 10 times MIC pre-exposed to Telavancin for 1 hr by plate counting method; assay type: functional
# Summary of the method: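 Viable plate count method in Mueller-Hinton broth. Direct colony suspension inoculum of about 5 × 10^6 CFU/ml was exposed to 10× MIC for 1 h at 35°C in a shaking water bath, then diluted 1:1,000 to remove drug. Counts were taken before exposure, at 0 h, then every 2 h until McFarland no. 1 turbidity. PAE = T − C, the time to a 1 log10 rise versus an unexposed growth control.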
# Staphylococcus aureus [16] = experiment: Antimicrobial activity against vancomycin-susceptible-, methicillin-resistant Staphylococcus aureus 1130 assessed as time required to induce post antibiotic sub-MIC effect at 0.3 times MIC […] by plate counting method; assay type: functional
# Summary of the method: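 After 1 h preexposure to 10× MIC at 35°C and 1:1,000 dilution, cultures were split, and drug was re-added to final 0.2, 0.3 or 0.4× MIC, with a drug-free tube. Viable counts were taken every 2 h until McFarland 1 turbidity. Duration was derived from log10 CFU/ml versus time curves. Two experiments were run, each with a new inoculum.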
# Staphylococcus aureus [17] = experiment: Antimicrobial activity against vancomycin-susceptible-, methicillin-resistant Staphylococcus aureus 1307 assessed as post-antibiotic effect at 10 times MIC pre-exposed to Telavancin for 1 hr by plate counting method; assay type: functional
# Summary of the method: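 Direct colony suspensions (~5 × 10^6 CFU/ml) were exposed to 10× MIC for 1 h at 35°C with shaking in Mueller-Hinton broth, then diluted 1:1,000 to remove drug. Viable plate counts were taken before exposure, at 0 h, then every 2 h until turbidity reached McFarland 1. PAE = T − C, the time for counts to rise 1 log10 versus the unexposed control. Two separate experiments were run.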
# Staphylococcus aureus [18] = experiment: Antimicrobial activity against vancomycin-intermediate-, methicillin-resistant Staphylococcus aureus 1287 assessed as time required to induce sub-MIC effect at 0.3 times MIC […] by plate counting method; assay type: functional; summary of the method: as §5
smiles,measurement,setting,value
CCCCCCCCCCNCCN[C@@]1(C)C[C@H](O[C@H]2[C@H](Oc3c4cc5cc3Oc3ccc(cc3Cl)[C@@H](O)[C@@H](NC(=O)[C@@H](CC(C)C)NC)C(=O)N[C@@H](CC(N)=O)C(=O)N[C@H]5C(=O)N[C@H]3C(=O)N[C@H](C(=O)N[C@H](C(=O)O)c5cc(O)c(CNCP(=O)(O)O)c(O)c5-c5cc3ccc5O)[C@H](O)c3ccc(c(Cl)c3)O4)O[C@H](CO)[C@@H](O)[C@@H]2O)O[C@@H](C)[C@H]1O [TELAVANCIN],PAE,Staphylococcus aureus [1],4.8 h
same,PAE,Staphylococcus aureus [2],3.8 h
same,PAE,Enterococcus faecalis [3],2 h
same,PAE,Enterococcus faecalis [4],5.3 h
same,PAE,Staphylococcus aureus [5],6.5 h
same,PAE,Streptococcus pyogenes,> 10.7 h
same,PAE,Enterococcus faecium [6],1.2 h
same,PAE,Enterococcus faecium [7],8.8 h
same,PAE,Staphylococcus aureus [8],8.3 h
same,PAE,Staphylococcus aureus [9],2.3 h
same,MIC,Staphylococcus aureus [10],0.5 µg/mL
same,PAE,Staphylococcus aureus [11],2 h
same,fraction unbound,[12],≤ 0.1
same,MIC,Enterococcus faecalis [13],0.25 µg/mL
same,PAE,Streptococcus agalactiae,4.7 h
same,MIC,Staphylococcus aureus [14],0.25 µg/mL
same,PAE,Staphylococcus aureus [15],0.9 h
same,PAE,Staphylococcus aureus [16],10 h
same,PAE,Staphylococcus aureus [17],1.1 h
same,PAE,Staphylococcus aureus [18],0.4 h
